The text below walks through data of ChEMBL document CHEMBL1157165, “Design and synthesis of dual inhibitors of HIV reverse transcriptase and integrase: introducing a diketoacid functionality into delavirdine” (Bioorg Med Chem, 2008).

Bounds are passed on as bounds.

Assay [1] in a line: Inhibition of HIV reverse transcriptase. Also on record: species or system Human immunodeficiency virus. Summed up:
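Scintillation proximity assay: beads carry a biotin-linked poly(A) template with oligo(T) primer. Reaction incubated 3 h at 37 °C, stopped with stop buffer, counted 1 min per sample on a beta counter; IC50 reported.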

Assay [2] can be described thus: Inhibition of HIV integrase expressed in Escherichia coli BL21. Details: species or system Human immunodeficiency virus. Summed up:
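IN made in E. coli BL21(DE3) by IPTG induction. 600 nM IN stock in 10 mM HEPES pH 7.5, 10 mM MnCl2, 1 mM DTT, 10% glycerol, BSA, Brij-35, preincubated with compound or DMSO 10 min at room temperature. Reaction started with annealed 5'-biotin/3'-cy5 duplex (50 nM stock), 2 h at 37 °C. Product captured on streptavidin plate, washed with NaOH denaturing buffer, eluted in formamide, fluorescence read.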

The subject of assay [3] is Human immunodeficiency virus 1. Briefly: Antiviral activity against HIV1 by cell-based assay. In kind it is functional, organism-based. Summed up:
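Cytoprotection assay: CEM-SS cells or human PBMCs mixed with HIV-1 strain IIIB or RF in presence of compound, 6 days. Virus pre-titered to give 70–95% loss of viability in virus-control wells; cell, toxicity and colorimetric controls included. Viability by MTS or XTT dye reduction; EC50 = concentration inhibiting virus replication by 50%.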

By IC50 is commonly meant the concentration at which inhibition is half-maximal. By EC50 is commonly meant the concentration that produces a half-maximal response. Low values mean greater potency, high ones weaker potency. Regarding `CC(C)Nc1cccnc1N1CCN(C(=O)c2cc3cccc(C(=O)/C=C(\O)C(=O)O)c3[nH]2)CC1`, the IC50 in assay [1] and in assay [2] was more than 100 µM throughout. The EC50 in assay [3] is more than 10 µM.
With `CC(C)Nc1cccnc1N1CCN(C(=O)c2[nH]c3ccc(C(=O)/C=C(\O)C(=O)O)cc3c2Br)CC1`, the IC50 turned out to be 0.12 µM in assay [1] and 3.9 µM in assay [2]. This compound also came in with an EC50 in assay [3] of 0.79 µM.
Regarding `CC(C)Nc1cccnc1N1CCN(C(=O)c2[nH]c3c(C(=O)/C=C(\O)C(=O)O)cccc3c2Br)CC1`, the IC50 was more than 100 µM in assay [1] and 75 µM in assay [2]. Further, the EC50 in assay [3] was more than 10 µM.
Turning to `CC(C)Nc1cccnc1N1CCN(C(=O)c2[nH]c3ccc(C(=O)/C=C(\O)C(=O)O)cc3c2Cl)CC1`, the values for the IC50 in assay [1] and in assay [2] were 1.1 µM and 4.7 µM, respectively. In assay [3], this compound had an EC50 of 0.98 µM.
Taken in the same sequence, the figures for `CC(C)Nc1cccnc1N1CCN(C(=O)c2[nH]c3c(C(=O)/C=C(\O)C(=O)O)cccc3c2Cl)CC1` were more than 100 µM, more than 100 µM and more than 10 µM.
Take `CC(C)Nc1cccnc1N1CCN(C(=O)c2cc3cc(C(=O)/C=C(\O)C(=O)O)ccc3[nH]2)CC1`: the IC50 in assay [1] was 0.0059 µM; in assay [2], 11 µM. For the same compound, in assay [3], the EC50 worked out at 0.52 µM.
For the compound `CC(C)Nc1cccnc1N1CCN(C(=O)c2cc3cc(NS(C)(=O)=O)ccc3[nH]2)CC1` [DELAVIRDINE], the results for the IC50 in assay [1] and in assay [2] were 0.036 µM and more than 100 µM, respectively. Moreover, the EC50 in assay [3] was 0.021 µM.
